Assay results from different studies.
Lines come from different studies, so protocols differ.
DRD3: D(3) dopamine receptor (DRD3, Homo sapiens, UniProt P35462)
USP51: Ubiquitin carboxyl-terminal hydrolase 51 (USP51, Homo sapiens, UniProt Q70EK9)
CA12: Carbonic anhydrase 12 (CA12, Homo sapiens, UniProt O43570)
SLC6A3: Sodium-dependent dopamine transporter (SLC6A3, Homo sapiens, UniProt Q01959)

Structure (SMILES)	target	assay	test system	setting	inhibition
COc1ccc(S(N)(=O)=O)cc1C(=O)NCCCN1CCN(c2ccccc2OC)CC1	DRD3	enzyme activity, inhibitor		10 µM	21.6%
Oc1cccc(Nc2nc(-c3ccc(F)cc3F)cs2)c1	Peroxisome proliferator-activated receptor gamma (PPARG, Homo sapiens, UniProt P37231)	cell-free assay		10 µM	86.5%
Cc1ccccc1OCC(O)CN1CCN(CC(O)COc2ccccc2C)CC1 (stereo not shown)	DRD3	enzyme activity, inhibitor		10 µM	-12.1%
C/C=C1\[C@H]2C=C(C)C[C@]1(N)c1ccc(=O)[nH]c1C2	USP51	enzyme activity, inhibitor		5 µM	47%
CCOC(=O)C1CSc2[nH]c(=O)sc2C1c1cn(-c2ccccc2)nc1-c1ccc(Br)cc1 (stereo not shown)	CA12	enzyme activity, inhibitor, absorbance		1 µM	55.8%
CC(=O)O[C@H]1[C@H](O[C@@H]2[C@@H](O)[C@@H](O)[C@H](Oc3c(-c4ccc(O)cc4)oc4cc(O)cc(O)c4c3=O)O[C@H]2C)O[C@H](CO)[C@@H](O)[C@@H]1O	Aromatase (CYP19A1, Homo sapiens, UniProt P11511)	enzyme activity, inhibitor		20 µg/mL	58%
O=C(O)CC(O)C(=O)O (stereo not shown)	USP51	enzyme activity, inhibitor		5 µM	31%
CCOC(=O)C1CSc2[nH]c(=O)sc2C1c1cn(-c2ccccc2)nc1-c1ccccc1 (stereo not shown)	CA12	enzyme activity, inhibitor, absorbance		10 nM	10.6%
COc1cc(C(C)=O)ccc1O	USP51	enzyme activity, inhibitor		5 µM	48%
CCOC(=O)C1CSc2[nH]c(=O)sc2C1c1cn(-c2ccccc2)nc1-c1ccc(OC)cc1 (stereo not shown)	CA12	enzyme activity, inhibitor, absorbance		10 µM	78%
CCC(=O)c1ccc(OCC(O)CN2CCN(S(=O)(=O)N3CCCCC3)CC2)cc1 (stereo not shown)	DRD3	enzyme activity, inhibitor		10 µM	7.7%
Clc1ccc(C(c2ccccc2)c2nnnn2CCCCN2CCC(CCCc3ccccc3)CC2)cc1 (stereo not shown)	SLC6A3	transporter uptake, inhibitor	HEK293	1 µM	69%
NC(=O)C[C@H](N)C(=O)O	USP51	enzyme activity, inhibitor		5 µM	24%
CCOC(=O)C1CSc2[nH]c(=O)sc2C1c1cn(-c2ccccc2)nc1-c1ccc(Cl)cc1 (stereo not shown)	CA12	enzyme activity, inhibitor, absorbance		0.1 µM	46.4%
Clc1ccc(C(c2ccc(Cl)cc2)c2nnnn2CCCCN2CCN(CCCc3ccccc3)CC2)cc1	SLC6A3	transporter uptake, inhibitor	HEK293	1 µM	72.7%
N[C@@H](Cc1ccccc1)C(=O)O	USP51	enzyme activity, inhibitor		5 µM	0%
Clc1ccc(C(c2ccccc2)c2nnnn2CCCN2CCC(Cc3ccccc3)CC2)cc1 (stereo not shown)	SLC6A3	transporter uptake, inhibitor	HEK293	1 µM	93.8%
CC(=O)Nc1ccc(N2CC(O)=C(c3nc4ccccc4[nH]3)C2=N)cc1	DRD3	enzyme activity, inhibitor		10 µM	-23.2%
CNC(=O)c1cc(Oc2ccc(NC(=O)Nc3ccc(Cl)c(C(F)(F)F)c3)cc2)ccn1	Tyrosine-protein kinase Lyn (Lyn, Mus musculus, UniProt P25911)	enzyme activity, inhibitor		10 µM	95%
COc1cc(C=O)ccc1O	USP51	enzyme activity, inhibitor		5 µM	50%
COc1cc(C(C)=O)ccc1OCC(O)CN1CCN(c2cc(Cl)ccc2C)CC1 (stereo not shown)	DRD3	enzyme activity, inhibitor		10 µM	35.9%
Clc1ccc(C(c2ccc(Cl)cc2)c2nnnn2CCCCN2CCC(Cc3ccccc3)CC2)cc1	SLC6A3	transporter uptake, inhibitor	HEK293	1 µM	78.5%
Nc1cc[nH]c(=O)n1	USP51	enzyme activity, inhibitor		5 µM	27%
COc1cc(OC)c(OC)cc1CN1CCN(Cc2c[nH]c3ccccc23)CC1	DRD3	enzyme activity, inhibitor		10 µM	8.6%
N#CC1CSc2[nH]c(=O)sc2C1c1cn(-c2ccccc2)nc1-c1ccc(Br)cc1 (stereo not shown)	CA12	enzyme activity, inhibitor, absorbance		10 µM	84.7%
